# Reference: ChEMBL document CHEMBL1143122, “Novel analogs of D-e-MAPP and B13. Part 1: synthesis and evaluation as potential anticancer agents” (Bioorg Med Chem, 2008)
# Tests used:
# [1] = tested on: SK-MEL-2; assay: Antiproliferative activity against human SKMEL2 cells after 48 hrs; format: functional; details: SK-MEL-2, 48 h
# Outline: (§1)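 NCI 60-cell screen. Cells were grown in RPMI 1640 with 5% FBS and 2 mM L-glutamine, then plated at 5,000–40,000 cells/well according to doubling time and preincubated for 24 h at 37 °C in 5% CO2. Compounds were dissolved in DMSO at 400× the top final concentration and tested at five 10-fold dilutions from 10−4 to 10−8 M for 48 h. Growth was read spectrophotometrically; GI50 is 50% net protein reduction.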
# [2] = tested on: UACC-62; assay: Antiproliferative activity against human UACC62 cells after 48 hrs; format: functional; details: UACC-62, 48 h
# Outline: (§2)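 NCI 60-cell-line screen. Lines grown in RPMI 1640 with 5% fetal bovine serum and 2 mM L-glutamine, plated at 5,000–40,000 cells/well according to doubling time, left 24 h at 37 °C in 5% CO2. Drug stocks in DMSO at 400-fold the top final concentration. Five 10-fold dilutions, 10−4 to 10−8 M, incubated 48 h. Growth read spectrophotometrically as net protein; GI50 taken as 50% reduction.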
# [3] = tested on: UO-31; assay: Antiproliferative activity against human UO31 cells after 48 hrs; format: functional; details: UO-31, 48 h; outline: as §2
# [4] = tested on: MOLT-4; assay: Antiproliferative activity against human MOLT4 cells after 48 hrs; format: functional; details: MOLT-4, 48 h; outline: as §1
# [5] = Antiproliferative activity against human HL60(TB) cells after 48 hrs; format: functional, HL-60(TB); details: HL-60, 48 h
# Outline: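 NCI 60-line panel screen: cells grown in RPMI 1640 with 5% fetal bovine serum and 2 mM L-glutamine, plated at 5,000–40,000 cells/well by doubling time, and preincubated 24 h at 37 °C in 5% CO2. Drugs were solubilised in DMSO at 400-fold the final maximum and tested at five 10-fold dilutions from 10−4 to 10−8 M for 48 h. Net protein was read spectrophotometrically, and the concentration giving 50% reduction was reported as log10 GI50.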
# [6] = tested on: LOX IMVI; assay: Antiproliferative activity against human LOXIMVI cells after 48 hrs; format: functional; outline: as §1
# [7] = tested on: NCI-H322M; assay: Antiproliferative activity against human NCI-H322M cells after 48 hrs; format: functional; outline: as §1
# [8] = tested on: HT-29; assay: Antiproliferative activity against human HT29 cells after 48 hrs; format: functional; details: HT-29, 48 h; outline: as §1
# [9] = tested on: T47D; assay: Antiproliferative activity against human T47D cells after 48 hrs; format: functional; outline: as §2
# [10] = tested on: KM12; assay: Antiproliferative activity against human KM12 cells after 48 hrs; format: functional; details: for CC50: read-out: Log LC50 (the source's name) (converted); outline: as §1
# [11] = tested on: SF-295; assay: Antiproliferative activity against human SF295 cells after 48 hrs; format: functional; details: SF-295, 48 h; outline: as §1
# [12] = tested on: SK-OV-3; assay: Antiproliferative activity against human SKOV3 cells after 48 hrs; format: functional; details: SK-OV-3, 48 h; outline: as §1
# [13] = tested on: HOP-62; assay: Antiproliferative activity against human HOP62 cells after 48 hrs; format: functional; details: HOP-62, 48 h; outline: as §1
# [14] = tested on: DU-145; assay: Antiproliferative activity against human DU145 cells after 48 hrs; format: functional; details: DU-145, 48 h; outline: as §1
# [15] = tested on: SN12C; assay: Antiproliferative activity against human SN12C cells after 48 hrs; format: functional; outline: as §1
# [16] = tested on: PC-3; assay: Antiproliferative activity against human PC3 cells after 48 hrs; format: functional; details: PC-3, 48 h; outline: as §1
# [17] = tested on: HOP-92; assay: Antiproliferative activity against human HOP92 cells after 48 hrs; format: functional; details: HOP-92, 48 h; outline: as §1
# [18] = tested on: 786-0; assay: Antiproliferative activity against human 786-0 cells after 48 hrs; format: functional; details: 786-0, 48 h; outline: as §1
# [19] = tested on: SNB-19; assay: Antiproliferative activity against human SNB19 cells after 48 hrs; format: functional; details: SNB-19, 48 h; outline: as §1
# [20] = tested on: UACC-257; assay: Antiproliferative activity against human UACC257 cells after 48 hrs; format: functional; details: UACC-257, 48 h; outline: as §2
# [21] = tested on: M14; assay: Antiproliferative activity against human M14 cells after 48 hrs; format: functional; details: M14, 48 h; outline: as §1
# [22] = tested on: A498; assay: Antiproliferative activity against human A498 cells after 48 hrs; format: functional; details: A498, 48 h, read-out: Log TGI (converted); outline: as §1
# [23] = tested on: TK-10; assay: Antiproliferative activity against human TK10 cells after 48 hrs; format: functional; details: TK-10, 48 h; outline: as §2
# [24] = tested on: NCI-H460; assay: Antiproliferative activity against human NCI-H460 cells after 48 hrs; format: functional; details: NCI-H460, 48 h; outline: as §1
# [25] = tested on: SK-MEL-28; assay: Antiproliferative activity against human SKMEL28 cells after 48 hrs; format: functional; details: SK-MEL-28, 48 h; outline: as §1
# [26] = tested on: HCT-15; assay: Antiproliferative activity against human HCT15 cells after 48 hrs; format: functional; outline: as §1
# [27] = tested on: IGROV-1; assay: Antiproliferative activity against human IGROV1 cells after 48 hrs; format: functional; details: IGROV-1, 48 h, read-out: Log TGI (converted); outline: as §1
# [28] = tested on: MDA-MB-231; assay: Antiproliferative activity against human MDA-MB-231 cells after 48 hrs; format: functional; details: MDA-MB-231, 48 h; outline: as §1
# [29] = tested on: CAKI-1; assay: Antiproliferative activity against human CAKI1 cells after 48 hrs; format: functional; details: CAKI-1, 48 h; outline: as §1
# [30] = Antiproliferative activity against human NCI-ADR-RES cells after 48 hrs; format: functional; outline: as §1
# [31] = read-out: Log LC50 (the source's name) (converted)
smiles,measurement,setting,value
CCCCCCCCCCCCCCN[C@@H](C)[C@H](O)c1ccccc1,GI50,[1],1.78 µM
same,TGI,[1]; read-out: Log TGI (converted),3.72 µM
same,GI50,[2],1.82 µM
same,LC50,[2],6.31 µM
same,TGI,[2]; read-out: Log TGI (converted),3.39 µM
same,GI50,[3],1.74 µM
same,LC50,[3],6.61 µM
same,TGI,[3]; read-out: Log TGI (converted),3.39 µM
same,GI50,[4],2.29 µM
same,TGI,[4]; read-out: Log TGI (converted),4.68 µM
same,GI50,[5],2 µM
same,LC50,[5],8.13 µM
same,TGI,[5]; read-out: Log TGI (converted),3.98 µM
same,GI50,[6],1.78 µM
same,LC50,[6],5.89 µM
same,TGI,[6]; read-out: Log TGI (converted),3.24 µM
same,GI50,[7],2.04 µM
same,CC50,[7]; [31],6.61 µM
same,TGI,[7]; read-out: Log TGI (converted),3.72 µM
same,GI50,[8],1.86 µM
same,LC50,[8],6.76 µM
same,TGI,[8]; read-out: Log TGI (converted),3.55 µM
same,GI50,[9],2.09 µM
same,CC50,[9]; [31],7.59 µM
same,TGI,[9]; read-out: Log TGI (converted),3.98 µM
same,GI50,"[10]; Homo sapiens, KM12, 48 h",1.86 µM
same,CC50,"[10]; Homo sapiens, KM12, 48 h",6.31 µM
same,CC50,[10],5.62 µM
same,GI50,[11],1.78 µM
same,LC50,[11],6.46 µM
same,TGI,[11]; read-out: Log TGI (converted),3.39 µM
same,GI50,[12],2.34 µM
same,CC50,[12]; [31],9.77 µM
same,TGI,[12]; read-out: Log TGI (converted),4.79 µM
same,GI50,[13],1.95 µM
same,CC50,[13]; [31],6.17 µM
same,TGI,[13]; read-out: Log TGI (converted),3.47 µM
same,GI50,[14],1.86 µM
same,CC50,[14]; [31],6.46 µM
same,TGI,[14]; read-out: Log TGI (converted),3.47 µM
same,GI50,[15],1.82 µM
same,LC50 (50% net cell kill),[15],6.76 µM
same,TGI,[15]; read-out: Log TGI (converted),3.47 µM
same,GI50,[16],2.04 µM
same,TGI,[16]; read-out: Log TGI (converted),3.72 µM
same,GI50,[17],1.51 µM
same,TGI,[17]; read-out: Log TGI (converted),3.09 µM
same,GI50,[18],1.58 µM
same,CC50,[18]; [31],5.89 µM
same,TGI,[18]; read-out: Log TGI (converted),3.09 µM
same,GI50,[19],1.7 µM
same,CC50,[19]; [31],5.89 µM
same,TGI,[19]; read-out: Log TGI (converted),3.16 µM
same,GI50,[20],1.86 µM
same,CC50,[20]; [31],6.76 µM
same,TGI,[20]; read-out: Log TGI (converted),3.55 µM
same,GI50,[21],1.95 µM
same,LC50,[21],6.31 µM
same,TGI,[21]; read-out: Log TGI (converted),3.55 µM
same,TGI,[22],10 µM
same,GI50,[23],2 µM
same,CC50,[23]; [31],6.17 µM
same,TGI,[23]; read-out: Log TGI (converted),3.47 µM
same,GI50,[24],1.91 µM
same,CC50,[24]; [31],6.31 µM
same,TGI,[24]; read-out: Log TGI (converted),3.47 µM
same,GI50,[25],1.91 µM
same,LC50,[25],6.31 µM
same,TGI,[25]; read-out: Log TGI (converted),3.47 µM
same,LC50,[26],6.31 µM
same,GI50,"[26]; Homo sapiens, HCT-15, 48 h",1.91 µM
same,LC50,"[26]; Homo sapiens, HCT-15, 48 h",5.89 µM
same,TGI,[27],3.55 µM
same,GI50,[28],1.91 µM
same,LC50 (50% lethal concentration),[28],6.46 µM
same,TGI,[28]; read-out: Log TGI (converted),3.55 µM
same,GI50,[29],1.95 µM
same,CC50,[29]; [31],5.89 µM
same,TGI,[29]; read-out: Log TGI (converted),3.39 µM
same,GI50,[30],1.7 µM
same,TGI,[30]; read-out: Log TGI (converted),3.39 µM
